ChEMBL document CHEMBL5696442, “Discovery of type II inhibitors of TGFβ-activated kinase 1 (TAK1) and mitogen-activated protein kinase kinase kinase kinase 2 (MAP4K2)” (J Med Chem, 2015)

Key:
[1] = biological target: Tyrosine-protein kinase ABL2 (Homo sapiens, UniProt P42684); assay: Inhibition of ARG Lys1 labeling site in human Huh-7 cell lysate at 1 uM by KiNativ Profiling analysis relative to control; assay type: subcellular
[2] = biological target: TRAF2 and NCK-interacting protein kinase (Homo sapiens) (UniProt Q9UKE5); assay: Inhibition of ZC2/TNIK Lys1 labeling site in human A-375 cells at 0.5 uM by KiNativ Profiling analysis relative to control; assay type: cell-based
[3] = biological target: Cyclin-dependent kinase 1 (Homo sapiens) (UniProt P06493); assay: Inhibition of CDC2 Lys2 labeling site harbouring DLKPQNLLIDDKGTIK in human A-375 cells at 0.5 uM by KiNativ Profiling analysis relative to control; assay type: cell-based
Summary of the method: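 Live A375 melanoma cells were treated with compound at 5 or 0.5 μM. The cells were then lysed, and the lysates were labeled with a lysine-reactive ATP or ADP-biotin acyl probe (KiNativ). Inhibition is the compound's protection of each kinase labeling-site peptide from probe labeling, relative to untreated control.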

[4] = biological target: T1, Serine/threonine-protein kinase Nek9 (Homo sapiens) (UniProt Q8TD19); assay: Inhibition of NEK9 Lys1 labeling site harbouring RTEDDSLVVWKEVDLTR in human A-375 cells at 0.5 uM by KiNativ Profiling analysis relative to control; assay type: cell-based
T1 sequence (whole entry): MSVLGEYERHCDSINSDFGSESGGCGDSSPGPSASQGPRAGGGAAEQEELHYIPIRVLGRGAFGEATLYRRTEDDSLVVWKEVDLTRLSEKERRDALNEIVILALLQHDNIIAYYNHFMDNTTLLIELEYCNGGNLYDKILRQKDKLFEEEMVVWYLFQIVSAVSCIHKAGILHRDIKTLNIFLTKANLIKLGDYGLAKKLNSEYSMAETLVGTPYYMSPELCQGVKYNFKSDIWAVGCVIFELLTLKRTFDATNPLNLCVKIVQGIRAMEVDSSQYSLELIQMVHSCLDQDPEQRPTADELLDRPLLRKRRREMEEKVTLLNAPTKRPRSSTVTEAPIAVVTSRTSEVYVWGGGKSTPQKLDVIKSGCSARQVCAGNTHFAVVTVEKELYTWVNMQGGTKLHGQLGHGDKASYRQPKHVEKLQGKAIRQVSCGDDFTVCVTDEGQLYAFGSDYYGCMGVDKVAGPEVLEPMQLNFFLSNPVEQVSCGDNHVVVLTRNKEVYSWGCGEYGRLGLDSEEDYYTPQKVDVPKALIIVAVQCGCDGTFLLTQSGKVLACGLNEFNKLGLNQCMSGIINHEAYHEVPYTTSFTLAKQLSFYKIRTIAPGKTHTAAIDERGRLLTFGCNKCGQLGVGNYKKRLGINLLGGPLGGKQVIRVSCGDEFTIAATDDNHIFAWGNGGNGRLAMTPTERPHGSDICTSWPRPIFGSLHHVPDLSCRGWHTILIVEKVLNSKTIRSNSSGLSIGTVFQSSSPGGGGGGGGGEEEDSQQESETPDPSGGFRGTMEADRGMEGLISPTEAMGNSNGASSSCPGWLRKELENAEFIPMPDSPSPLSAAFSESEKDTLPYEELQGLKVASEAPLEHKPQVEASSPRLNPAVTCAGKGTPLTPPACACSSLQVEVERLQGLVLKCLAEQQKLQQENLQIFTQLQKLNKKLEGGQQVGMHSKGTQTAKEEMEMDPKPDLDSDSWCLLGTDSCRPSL

[5] = biological target: T2, Phosphatidylinositol 5-phosphate 4-kinase type-2 alpha (Homo sapiens) (UniProt P48426); assay: Inhibition of PIP4K2A ATP labeling site in human A-375 cells at 0.5 uM by KiNativ Profiling analysis relative to control; assay type: cell-based
T2 sequence (whole entry): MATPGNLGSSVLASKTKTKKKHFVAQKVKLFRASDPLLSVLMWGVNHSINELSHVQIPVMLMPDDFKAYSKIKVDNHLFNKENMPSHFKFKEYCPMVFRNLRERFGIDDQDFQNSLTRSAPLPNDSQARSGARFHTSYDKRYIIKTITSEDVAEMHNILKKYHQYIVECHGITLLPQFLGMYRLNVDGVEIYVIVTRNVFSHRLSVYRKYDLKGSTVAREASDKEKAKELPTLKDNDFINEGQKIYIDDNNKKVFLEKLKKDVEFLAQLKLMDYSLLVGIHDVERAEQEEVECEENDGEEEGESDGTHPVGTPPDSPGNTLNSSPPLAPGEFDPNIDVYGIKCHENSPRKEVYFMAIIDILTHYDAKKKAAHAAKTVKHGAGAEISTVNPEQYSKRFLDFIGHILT

[6] = biological target: T3, EKC/KEOPS complex subunit TP53RK (Homo sapiens) (UniProt Q96S44); assay: Inhibition of PRPK ATP Loop labeling site in human A-375 cells at 0.5 uM by KiNativ Profiling analysis relative to control; assay type: cell-based
T3 sequence (whole entry): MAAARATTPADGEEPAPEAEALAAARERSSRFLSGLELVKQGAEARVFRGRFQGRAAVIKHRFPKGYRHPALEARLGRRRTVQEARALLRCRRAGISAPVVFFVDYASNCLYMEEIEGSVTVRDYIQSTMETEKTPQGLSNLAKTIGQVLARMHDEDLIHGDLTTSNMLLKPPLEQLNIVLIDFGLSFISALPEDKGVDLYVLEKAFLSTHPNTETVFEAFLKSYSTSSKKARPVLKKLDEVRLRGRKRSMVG

[7] = biological target: T4, Serine/threonine-protein kinase ULK3 (Homo sapiens) (UniProt Q6PHR2); assay: Inhibition of ULK3 Lys2 labeling site in human A-375 cells at 0.5 uM by KiNativ Profiling analysis relative to control; assay type: cell-based
T4 sequence (whole entry): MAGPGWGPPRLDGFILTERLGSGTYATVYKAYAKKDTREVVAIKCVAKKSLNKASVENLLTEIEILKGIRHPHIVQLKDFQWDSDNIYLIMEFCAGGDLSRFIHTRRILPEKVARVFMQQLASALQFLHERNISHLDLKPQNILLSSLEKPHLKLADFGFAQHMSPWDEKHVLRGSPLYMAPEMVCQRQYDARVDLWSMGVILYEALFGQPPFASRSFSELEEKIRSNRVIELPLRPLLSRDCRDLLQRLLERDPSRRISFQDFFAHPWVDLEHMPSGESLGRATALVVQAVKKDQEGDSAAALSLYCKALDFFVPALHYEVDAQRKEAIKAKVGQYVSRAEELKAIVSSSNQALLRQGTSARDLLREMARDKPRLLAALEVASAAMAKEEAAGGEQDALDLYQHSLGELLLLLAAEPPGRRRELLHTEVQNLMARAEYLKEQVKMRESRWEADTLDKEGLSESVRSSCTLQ

[8] = biological target: Serine/threonine-protein kinase WNK1 (Homo sapiens) (UniProt Q9H4A3); assay: Inhibition of Wnk1 ACT labeling site in human A-375 cells at 0.05 uM by KiNativ Profiling analysis relative to control; assay type: cell-based
[9] = biological target: TRAF2 and NCK-interacting protein kinase (Homo sapiens) (UniProt Q9UKE5); assay: Inhibition of ZC2/TNIK Lys2 labeling site in human A-375 cells at 0.05 uM by KiNativ Profiling analysis relative to control; assay type: cell-based
[10] = biological target: TRAF2 and NCK-interacting protein kinase (Homo sapiens) (UniProt Q9UKE5); assay: Inhibition of ZC2/TNIK Lys1 labeling site in human A-375 cells at 0.05 uM by KiNativ Profiling analysis relative to control; assay type: cell-based

Sequence of TRAF2 and NCK-interacting protein kinase (Homo sapiens) (Q9UKE5 whole entry, looked up): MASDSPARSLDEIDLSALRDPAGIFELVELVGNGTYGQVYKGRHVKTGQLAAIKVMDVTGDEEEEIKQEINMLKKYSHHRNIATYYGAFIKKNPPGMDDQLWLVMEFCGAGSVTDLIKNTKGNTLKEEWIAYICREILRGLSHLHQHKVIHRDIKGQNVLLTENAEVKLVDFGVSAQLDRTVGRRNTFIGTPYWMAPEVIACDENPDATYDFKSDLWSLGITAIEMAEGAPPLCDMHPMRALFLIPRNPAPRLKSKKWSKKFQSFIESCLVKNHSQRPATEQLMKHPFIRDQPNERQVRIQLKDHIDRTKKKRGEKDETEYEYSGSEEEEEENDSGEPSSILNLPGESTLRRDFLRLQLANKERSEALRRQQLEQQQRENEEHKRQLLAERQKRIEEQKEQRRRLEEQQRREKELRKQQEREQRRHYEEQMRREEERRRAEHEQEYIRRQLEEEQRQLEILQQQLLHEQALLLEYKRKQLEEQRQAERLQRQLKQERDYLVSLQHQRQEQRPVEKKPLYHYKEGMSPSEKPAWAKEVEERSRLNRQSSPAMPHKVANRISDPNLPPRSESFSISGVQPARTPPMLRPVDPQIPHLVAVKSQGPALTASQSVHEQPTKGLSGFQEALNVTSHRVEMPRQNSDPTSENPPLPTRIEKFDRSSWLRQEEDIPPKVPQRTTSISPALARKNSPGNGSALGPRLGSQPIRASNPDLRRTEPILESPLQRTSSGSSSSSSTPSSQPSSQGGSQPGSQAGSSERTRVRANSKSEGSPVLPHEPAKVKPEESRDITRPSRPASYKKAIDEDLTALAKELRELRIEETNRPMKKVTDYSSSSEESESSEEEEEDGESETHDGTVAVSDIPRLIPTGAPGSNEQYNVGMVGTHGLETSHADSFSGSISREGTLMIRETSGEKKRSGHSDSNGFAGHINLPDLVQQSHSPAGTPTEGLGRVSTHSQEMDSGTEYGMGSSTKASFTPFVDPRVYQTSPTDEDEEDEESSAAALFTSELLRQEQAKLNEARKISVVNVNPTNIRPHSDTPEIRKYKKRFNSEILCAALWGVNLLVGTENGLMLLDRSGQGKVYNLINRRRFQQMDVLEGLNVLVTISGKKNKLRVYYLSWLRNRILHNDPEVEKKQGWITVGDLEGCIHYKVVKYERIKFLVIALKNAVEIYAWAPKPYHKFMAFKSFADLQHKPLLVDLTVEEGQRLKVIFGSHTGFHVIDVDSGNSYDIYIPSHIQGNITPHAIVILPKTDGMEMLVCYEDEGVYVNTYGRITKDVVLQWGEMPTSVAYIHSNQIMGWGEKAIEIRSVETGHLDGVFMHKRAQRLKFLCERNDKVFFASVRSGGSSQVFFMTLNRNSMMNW
Sequence of Serine/threonine-protein kinase WNK1 (Homo sapiens) (Q9H4A3 whole entry, looked up): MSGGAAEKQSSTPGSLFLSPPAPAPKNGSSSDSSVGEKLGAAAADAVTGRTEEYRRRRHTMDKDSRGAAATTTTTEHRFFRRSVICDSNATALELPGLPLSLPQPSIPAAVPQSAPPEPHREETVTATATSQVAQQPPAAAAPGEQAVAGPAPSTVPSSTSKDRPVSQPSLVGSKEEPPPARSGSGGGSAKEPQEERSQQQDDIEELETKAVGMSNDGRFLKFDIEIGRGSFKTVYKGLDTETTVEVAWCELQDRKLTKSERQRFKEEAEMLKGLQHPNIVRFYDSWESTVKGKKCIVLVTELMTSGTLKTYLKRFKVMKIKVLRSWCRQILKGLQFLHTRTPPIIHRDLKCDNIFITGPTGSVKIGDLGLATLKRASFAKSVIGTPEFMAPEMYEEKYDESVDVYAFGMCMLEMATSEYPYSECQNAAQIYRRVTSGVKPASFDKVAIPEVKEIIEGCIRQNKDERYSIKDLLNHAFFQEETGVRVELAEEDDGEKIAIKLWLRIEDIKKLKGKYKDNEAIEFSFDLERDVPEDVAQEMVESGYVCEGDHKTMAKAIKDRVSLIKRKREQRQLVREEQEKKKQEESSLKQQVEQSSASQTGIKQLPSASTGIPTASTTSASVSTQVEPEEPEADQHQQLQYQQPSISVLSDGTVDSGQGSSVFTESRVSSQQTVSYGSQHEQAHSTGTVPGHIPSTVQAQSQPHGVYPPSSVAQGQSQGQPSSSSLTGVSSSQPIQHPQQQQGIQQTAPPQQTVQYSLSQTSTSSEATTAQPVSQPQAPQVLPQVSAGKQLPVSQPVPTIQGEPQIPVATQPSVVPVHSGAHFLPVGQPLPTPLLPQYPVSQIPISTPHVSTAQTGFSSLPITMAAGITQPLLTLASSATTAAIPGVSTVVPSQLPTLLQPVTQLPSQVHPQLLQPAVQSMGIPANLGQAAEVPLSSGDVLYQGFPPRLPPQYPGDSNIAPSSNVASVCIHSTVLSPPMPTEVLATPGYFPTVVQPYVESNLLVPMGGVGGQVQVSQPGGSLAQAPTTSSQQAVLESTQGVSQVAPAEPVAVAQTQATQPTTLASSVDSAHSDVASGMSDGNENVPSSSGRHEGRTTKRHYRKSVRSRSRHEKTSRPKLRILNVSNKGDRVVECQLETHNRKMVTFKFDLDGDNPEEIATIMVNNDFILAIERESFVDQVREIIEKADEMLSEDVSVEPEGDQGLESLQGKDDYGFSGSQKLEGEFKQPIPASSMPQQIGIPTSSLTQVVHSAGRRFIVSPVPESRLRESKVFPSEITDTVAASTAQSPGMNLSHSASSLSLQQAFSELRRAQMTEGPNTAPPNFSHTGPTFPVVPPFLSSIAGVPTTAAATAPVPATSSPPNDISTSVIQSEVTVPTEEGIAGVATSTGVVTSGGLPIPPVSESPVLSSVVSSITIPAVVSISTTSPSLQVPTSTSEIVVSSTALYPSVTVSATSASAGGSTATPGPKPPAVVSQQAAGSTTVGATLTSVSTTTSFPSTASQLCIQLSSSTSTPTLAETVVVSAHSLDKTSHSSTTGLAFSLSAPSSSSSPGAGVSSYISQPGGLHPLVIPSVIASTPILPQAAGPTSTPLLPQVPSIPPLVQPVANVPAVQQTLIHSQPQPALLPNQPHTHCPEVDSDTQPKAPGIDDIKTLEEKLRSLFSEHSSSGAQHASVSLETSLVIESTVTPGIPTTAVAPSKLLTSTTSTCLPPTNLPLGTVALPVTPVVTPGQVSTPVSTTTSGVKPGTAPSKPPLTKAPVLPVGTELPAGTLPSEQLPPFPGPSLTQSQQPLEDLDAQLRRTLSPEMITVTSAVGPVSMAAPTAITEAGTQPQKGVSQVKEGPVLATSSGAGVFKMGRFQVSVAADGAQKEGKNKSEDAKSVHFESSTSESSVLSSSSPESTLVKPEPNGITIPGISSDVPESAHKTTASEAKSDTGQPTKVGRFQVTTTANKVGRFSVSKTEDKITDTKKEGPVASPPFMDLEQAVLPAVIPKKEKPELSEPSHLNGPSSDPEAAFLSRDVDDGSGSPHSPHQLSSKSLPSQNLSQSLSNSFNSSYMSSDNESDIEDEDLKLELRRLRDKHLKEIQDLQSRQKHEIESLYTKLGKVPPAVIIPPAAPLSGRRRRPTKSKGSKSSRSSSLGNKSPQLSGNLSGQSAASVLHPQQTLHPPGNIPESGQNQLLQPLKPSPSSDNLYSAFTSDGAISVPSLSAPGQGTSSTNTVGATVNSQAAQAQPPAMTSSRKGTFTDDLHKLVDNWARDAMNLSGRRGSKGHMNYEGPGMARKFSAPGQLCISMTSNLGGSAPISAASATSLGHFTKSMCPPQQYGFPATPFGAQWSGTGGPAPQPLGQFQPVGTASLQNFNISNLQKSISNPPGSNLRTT
Sequence of Cyclin-dependent kinase 1 (Homo sapiens) (P06493 whole entry, looked up): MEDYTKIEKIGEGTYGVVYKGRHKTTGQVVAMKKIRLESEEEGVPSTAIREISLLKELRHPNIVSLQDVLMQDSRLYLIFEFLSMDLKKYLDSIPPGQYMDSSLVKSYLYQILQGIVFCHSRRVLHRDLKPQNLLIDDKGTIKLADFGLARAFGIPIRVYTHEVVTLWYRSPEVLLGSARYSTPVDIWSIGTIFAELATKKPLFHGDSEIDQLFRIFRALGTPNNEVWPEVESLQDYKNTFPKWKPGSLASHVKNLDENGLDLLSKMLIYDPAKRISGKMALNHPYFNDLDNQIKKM

SMILES: CNc1cc(Oc2cc(C(=O)Nc3cc(-n4cnc(C)c4)cc(C(F)(F)F)c3)ccc2C)ncn1
- inhibition [1]: 51.8%

SMILES: CCN1CCN(Cc2ccc(NC(=O)c3ccc(C)c(Oc4ccnc5[nH]ccc45)c3)cc2C(F)(F)F)CC1
- inhibition [2]: 77.9%
- inhibition [3]: 13.7%
- inhibition [4]: 13.9%
- inhibition [5]: -0.4%
- inhibition [6]: 9.2%
- inhibition [7]: -2.5%
- inhibition [8]: 10.3%
- inhibition [9]: 32.6%
- inhibition [10]: 42.6%

SMILES: CCN1CCN(Cc2ccc(NC(=O)c3ccc(C)c(/C=C/c4cnc5[nH]ccc5c4OC)c3)cc2C(F)(F)F)CC1
- inhibition [2]: 74.9%
- inhibition [3]: 6.3%
- inhibition [4]: 7%
- inhibition [5]: -5.5%
- inhibition [6]: 9.6%
- inhibition [7]: 8.5%
- inhibition [8]: 10.1%
- inhibition [9]: 19.5%
- inhibition [10]: 57.6%

SMILES: CNc1cc(Oc2cc(C(=O)Nc3cc(N4CCN(C)CC4)cc(C(F)(F)F)c3)ccc2C)ncn1
- inhibition [1]: 48.4%
